In paper PMC4264455 (British Journal of Cancer, 2014):
“Also recorded” adds a separate entry of the source.

Legend:
[1] = test system: patients with advanced refractory solid tumours or non-Hodgkin's lymphoma; experiment: Phase I dose escalation: safety, tolerability, DLT and adverse events; assay type: in vivo, human
[2] = Pharmacokinetic analysis of plasma AT7519 after first 1-h intravenous infusion; assay type: in vivo, human
QTc intervals = experiment: ECG analysis; assay type: in vivo, human
How it was run: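 After dose level 1, patients with QTc ⩾460 ms at baseline, congenital long QT or QT-affecting medication were excluded. 12-lead ECGs were taken immediately before and after each infusion on days 1, 4, 8 and 11 of cycle 1, with a confirmatory ECG within 48 h of any abnormality. QT was machine-recorded with Bazett correction. At 27.0 mg m−2, 24-h ambulatory ECG started immediately after the cycle 1 infusion. An independent cardiologist reviewed all tracings.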

[3] = test system: advanced solid malignancies or non-Hodgkin's lymphoma; experiment: Anti-tumour activity; assay type: in vivo, human
How it was run: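 Test compound given as a 1-h IV infusion on days 1, 4, 8 and 11 every 3 weeks, at 14.4–32.4 mg m−2. Radiological assessment was done after every two cycles. Response was graded by RECIST version 1.1. Treatment continued until progression, unacceptable toxicity or consent withdrawal.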

[4] = test system: markers of CDK activity in tumour biopsies; experiment: Pharmacodynamic analysis of tumour biopsies; assay type: in vivo, human; details: three patients at RP2D, pre-dose vs 24 h after end of infusion
How it was run: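 Tumour biopsies were taken at 27.0 mg m−2, before dosing and 24 h after the end of a 1-h IV infusion. Samples were immunostained for PCNA, phospho-NPM and Ki67. Read-out was the estimated percentage of positively stained tumour cells.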

CDK4 = details: ref Squires et al, 2009; cited from earlier work
CDK6 = details: ref Squires et al, 2009; cited from earlier work
human cancer cell lines = details: in vitro studies; ref Squires et al, 2010; cited from earlier work
[5] = test system: patients with refractory solid tumors; details: ref Mahadevan et al, 2011, cited from earlier work
[6] = 1-h intravenous infusion on days 1, 4, 8 and 11 every 3 weeks
[7] = 1-h intravenous infusion, day 1 cycle 1, 29 patients
[8] = 19 patients evaluable for efficacy
[9] = five consecutive days every 3 weeks

O=C(NC1CCNCC1)c1n[nH]cc1NC(=O)c1c(Cl)cccc1Cl [AT7519, N-(4-piperidinyl)-4-(2,6-dichlorobenzoylamino)-1H-pyrazole-3-carboxamide]
maximum tolerated dose [1, 6]: 32.4 mg m^−2
recommended phase II dose (RP2D) [1, 6]: 27.0 mg m^−2
ALP elevation: Any grade AE No. of patients (%) ([1]; all dose levels (N=32)): 20 (62.5) No. of patients (%)
ALP elevation: Grade 3/4 AE No. of patients (%) ([1]; all dose levels (N=32)): 5 (15.6) No. of patients (%)
AST elevation: Any grade AE No. of patients (%) ([1]; all dose levels (N=32)): 16 (50.0) No. of patients (%)
AST elevation: Grade 3/4 AE No. of patients (%) ([1]; all dose levels (N=32)): 3 (9.4) No. of patients (%)
Anaemia: Any grade AE No. of patients (%) ([1]; all dose levels (N=32)): 28 (87.5) No. of patients (%)
Anaemia: Grade 3/4 AE No. of patients (%) ([1]; all dose levels (N=32)): 1 (3.1) No. of patients (%)
Anorexia: Any grade AE No. of patients (%) ([1]; all dose levels (N=32)): 4 (12.5) No. of patients (%)
Anorexia: Grade 3/4 AE No. of patients (%) ([1]; all dose levels (N=32)): 0 No. of patients (%)
Creatinine elevation: Any grade AE No. of patients (%) ([1]; all dose levels (N=32)): 5 (15.6) No. of patients (%)
Creatinine elevation: Grade 3/4 AE No. of patients (%) ([1]; all dose levels (N=32)): 1 (3.1) No. of patients (%)
Diarrhoea: Any grade AE No. of patients (%) ([1]; all dose levels (N=32)): 5 (15.6) No. of patients (%)
Diarrhoea: Grade 3/4 AE No. of patients (%) ([1]; all dose levels (N=32)): 0 No. of patients (%)
Fatigue: Any grade AE No. of patients (%) ([1]; all dose levels (N=32)): 17 (53.1) No. of patients (%)
Fatigue: Grade 3/4 AE No. of patients (%) ([1]; all dose levels (N=32)): 3 (9.4) No. of patients (%)
Hyperglycaemia (random): Any grade AE No. of patients (%) ([1]; all dose levels (N=32)): 12 (37.5) No. of patients (%)
Hyperglycaemia (random): Grade 3/4 AE No. of patients (%) ([1]; all dose levels (N=32)): 2 (6.3) No. of patients (%)
Infection without neutropenia: Any grade AE No. of patients (%) ([1]; all dose levels (N=32)): 6 (18.8) No. of patients (%)
Infection without neutropenia: Grade 3/4 AE No. of patients (%) ([1]; all dose levels (N=32)): 1 (3.1) No. of patients (%)
Lymphopenia: Any grade AE No. of patients (%) ([1]; all dose levels (N=32)): 27 (84.4) No. of patients (%)
Lymphopenia: Grade 3/4 AE No. of patients (%) ([1]; all dose levels (N=32)): 12 (37.5) No. of patients (%)
Mucositis: Any grade AE No. of patients (%) ([1]; all dose levels (N=32)): 17 (53.1) No. of patients (%)
Mucositis: Grade 3/4 AE No. of patients (%) ([1]; all dose levels (N=32)): 3 (9.4) No. of patients (%)
Nausea: Grade 3/4 AE No. of patients (%) ([1]; all dose levels (N=32)): 0 No. of patients (%)
Neutropenia: Any grade AE No. of patients (%) ([1]; all dose levels (N=32)): 5 (15.6) No. of patients (%)
Neutropenia: Grade 3/4 AE No. of patients (%) ([1]; all dose levels (N=32)): 1 (3.1) No. of patients (%)
Thrombocytopenia: Any grade AE No. of patients (%) ([1]; all dose levels (N=32)): 9 (28.1) No. of patients (%)
Thrombocytopenia: Grade 3/4 AE No. of patients (%) ([1]; all dose levels (N=32)): 0 No. of patients (%)
Vomiting: Any grade AE No. of patients (%) ([1]; all dose levels (N=32)): 11 (34.4) No. of patients (%)
Vomiting: Grade 3/4 AE No. of patients (%) ([1]; all dose levels (N=32)): 0 No. of patients (%)
patients with anaemia ([1]; any grade, all dose levels): 87.5%
patients with fatigue ([1]; any grade, all dose levels): 53.1%
patients with lymphopenia ([1]; any grade, all dose levels): 84.4%
patients with mucositis ([1]; any grade, all dose levels): 53.1%
patients with nausea ([1]; any grade, all dose levels): 31.7%
patients with vomiting ([1]; any grade, all dose levels): 34.4%
No. of patients with DLT ([1]; dose level 14.4 mg m^−2, 5 patients treated, days 1, 4, 8, 11 every 3 weeks): No DLTs and none
patients experienced grade 3 fatigue and mucositis ([1]; grade 3, all dose levels): < 10%
grade 3 or 4 elevation of alkaline phosphatase ([1]; grade 3 or 4, all dose levels): 15.6%
grade 3 or 4 elevation of aspartate transaminase ([1]; grade 3 or 4, all dose levels): 9.4%
patients developing grade 3 or 4 lymphopenia ([1]; grade 3 or 4, all dose levels): 37.5%
patients with grade 3 or 4 fatigue and mucositis ([1]; grade 3 or 4, all dose levels): 9%
plasma clearance [2, 7]: 0.28±0.26 l min^−1 m^−2
volume of distribution [2, 7]: 289±218 l m^−2
dose dependence of Cmax and plasma exposures ([2]; 14.4 to 32.4 mg m^−2): apparent dose proportional increase; also recorded: linear pharmacokinetics
Cmax ([2]; human, plasma, intravenous, 27 mg): 591 ± 358 ng/mL
half-life ([2]; human, plasma, iv): 13.1 ± 4 h
patients with transient QTc increases (QTc intervals; among the 24 patients with baseline QTc ⩽450 ms): 10 patients
QTc prolongation (QTc intervals; serial ECGs, 24-h ambulatory ECG in five patients at the RP2D level): no clinically significant QTc prolongations
complete or partial response [3, 8]: no complete or partial response; also recorded: no partial response
patients with progressive disease as best response [3, 8]: nine
duration of durable stable disease in one patient ([3]; one patient with metastatic rectal cancer, 10 cycles): 11.1 months
median duration of stable disease ([3]; ten patients with stable disease): 3.3 months
changes in proliferating cell nuclear antigen, pNPM and Ki67 [4]: no consistent changes
IC50 (CDK4): 100 nM
IC50 (CDK6): 170 nM
concentrations at which anti-cancer activities were observed (human cancer cell lines): above 100 ng ml^−1
dose at which one patient death from QTc prolongation was reported [5, 9]: 34 mg m^−2 per day
minimal effective biological dose [5, 9]: 28.8 mg m^−2 per day
dose at which dose-limiting toxicity (DLT) was initially seen ([5]; × 5 days): 14.4 mg m^−2 per day
